Reference: ChEMBL document CHEMBL1129649, “A novel series of (phenoxyalkyl)imidazoles as potent H3-receptor histamine antagonists” (J Med Chem, 1996)

Molecular target: Histamine H3 receptor (Rattus norvegicus, UniProt Q9QYN8)
Experiment: Rat Histamine H3 receptor antagonism determined by [K+] - evoked depolarization-induced release of [3H]histamine from rat cerebral cortex synaptosomes
Type: functional, subcellular, Brain

Histamine H3 receptor, sequence (Q9QYN8 whole entry): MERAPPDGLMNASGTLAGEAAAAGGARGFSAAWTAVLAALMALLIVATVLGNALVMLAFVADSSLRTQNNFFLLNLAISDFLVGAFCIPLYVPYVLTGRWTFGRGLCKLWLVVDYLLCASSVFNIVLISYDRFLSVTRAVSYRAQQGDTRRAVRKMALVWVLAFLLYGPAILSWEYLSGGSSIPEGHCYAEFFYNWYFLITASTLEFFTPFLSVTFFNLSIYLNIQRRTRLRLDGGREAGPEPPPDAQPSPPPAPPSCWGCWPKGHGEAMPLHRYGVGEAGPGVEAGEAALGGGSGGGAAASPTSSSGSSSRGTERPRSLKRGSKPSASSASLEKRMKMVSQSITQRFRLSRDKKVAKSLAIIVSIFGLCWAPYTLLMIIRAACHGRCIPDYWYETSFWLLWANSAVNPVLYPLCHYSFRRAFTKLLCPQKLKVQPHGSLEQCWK

`Clc1ccc(OCCc2c[nH]cn2)cc1` and `Brc1ccc(OCCc2c[nH]cn2)cc1` are within 1.5-fold of each other in Ki: 21 nM for the first, 24 nM for the second.

First: COc1ccc(OCCc2cnc[nH]2)cc1
Second: CCc1ccc(OCCc2cnc[nH]2)cc1
The Ki of the first is 2.1-fold lower: 38 nM for the first, 80 nM for the second.

`O=[N+]([O-])c1ccc(SCCc2c[nH]cn2)cc1` and `O=[N+]([O-])c1cccc(OCCc2c[nH]cn2)c1` are within 1.5-fold of each other in Ki: 9 nM for the first, 12 nM for the second.

First: O=C(c1ccccc1)c1ccc(OCCc2c[nH]cn2)cc1
Second: COC(=O)c1ccc(OCCc2c[nH]cn2)cc1
The Ki of the first is 11-fold higher: 54 nM for the first, 5.1 nM for the second.

First: N#Cc1cccc(OCCc2c[nH]cn2)c1
Second: Clc1cc(Cl)cc(OCCc2c[nH]cn2)c1
The Ki of the first is lower: 39 nM for the first, > 500 nM for the second.

First: FC(F)(F)c1ccc(OCCc2cnc[nH]2)cc1
Second: Fc1ccc(OCCCc2cnc[nH]2)cc1
The Ki of the first is 6.2-fold higher: 68 nM for the first, 11 nM for the second. The second binds more tightly here.

Going from `c1ccc2c(OCCc3c[nH]cn3)cccc2c1` to `CCOC(=O)c1ccc(OCCc2c[nH]cn2)cc1`, the Ki falls from 137 nM to 6 nM (23-fold).

Compared with `Fc1c(F)c(F)c(OCCc2c[nH]cn2)c(F)c1F`, `O=[N+]([O-])c1ccc(NCCc2c[nH]cn2)nc1` is lower in Ki: > 500 nM for the first, 29 nM for the second. The second binds more tightly here.

Going from `O=C(c1ccc(OCCc2cnc[nH]2)cc1)N1CCCCC1` to `CCC(=O)c1ccc(OCCc2cnc[nH]2)cc1`, the Ki falls from 338 nM to 3.7 nM (91-fold).

Tested on: Mus musculus
Experiment: In vivo evaluation for effect on brain tele-methylhistamine levels in mice
Type: functional
Summary of the method: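 Male Swiss mice (18-22 g, groups of at least six) fasted 24 h, then dosed orally as salt suspended in 1% methylcellulose (doses as free base, starting at 10 mg/kg). Cerebral cortex taken 90 min later, homogenized in ice-cold 0.4 M perchloric acid; tele-methylhistamine measured by radioimmunoassay. ED50 calculated relative to maximal level produced by 10 mg/kg thioperamide.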

`O=[N+]([O-])c1ccc(SCCc2c[nH]cn2)nc1` and `O=[N+]([O-])c1ccc(SCCc2c[nH]cn2)cc1` are within 1.5-fold of each other in ED50: 2.6 mg/kg for the first, 2.7 mg/kg for the second.

Going from `N#Cc1ccc(OCCCc2c[nH]cn2)cc1` to `N#Cc1ccc(OCCc2c[nH]cn2)cc1`, the ED50 rises from 0.54 mg/kg to 1.2 mg/kg (2.2-fold).

Going from `Clc1ccc(OCCc2c[nH]cn2)cc1` to `Brc1ccc(OCCc2c[nH]cn2)cc1`, the ED50 rises from 0.78 mg/kg to 2.9 mg/kg (3.7-fold).

`CC(=O)c1ccc(OCCc2c[nH]cn2)cc1` and `COC(=O)c1ccc(OCCc2c[nH]cn2)cc1` cannot be ordered by ED50: 3.2 mg/kg for the first, > 3 mg/kg for the second.

Compared with `c1ccc2cc(OCCc3c[nH]cn3)ccc2c1`, `c1ccc2c(OCCc3c[nH]cn3)cccc2c1` is 2.3-fold higher in ED50: 1.5 mg/kg for the first, 3.4 mg/kg for the second.

First: COc1ccc(OCCc2cnc[nH]2)cc1
Second: CCc1ccc(OCCc2cnc[nH]2)cc1
The ED50 of the first is lower: 2.9 mg/kg for the first, > 10 mg/kg for the second.

Going from `O=[N+]([O-])c1ccc(CSCc2c[nH]cn2)cc1` to `O=[N+]([O-])c1ccc(OCCc2c[nH]cn2)cc1`, the ED50 falls from > 10 mg/kg to 0.66 mg/kg.

First: O=C(c1ccccc1)c1ccc(OCCc2c[nH]cn2)cc1
Second: CCOC(=O)c1ccc(OCCc2c[nH]cn2)cc1
The ED50 of the first is lower: 2.6 mg/kg for the first, > 10 mg/kg for the second.

`CCCc1ccc(OCCc2c[nH]cn2)cc1` and `Cc1ccc(OCCc2c[nH]cn2)cc1` are within 1.5-fold of each other in ED50: 1.6 mg/kg for the first, 2.3 mg/kg for the second.

Going from `N#Cc1ccccc1OCCc1c[nH]cn1` to `N#Cc1cccc(OCCc2c[nH]cn2)c1`, the ED50 falls from > 10 mg/kg to 2.9 mg/kg.

First: O=[N+]([O-])c1cccc(OCCc2c[nH]cn2)c1
Second: O=[N+]([O-])c1ccc(NCCc2c[nH]cn2)cc1
The ED50 of the first is 12-fold lower: 0.9 mg/kg for the first, 10.7 mg/kg for the second.

Compared with `FC(F)(F)c1ccc(OCCc2cnc[nH]2)cc1`, `Fc1ccc(OCCCc2cnc[nH]2)cc1` is lower in ED50: > 10 mg/kg for the first, 4.9 mg/kg for the second.

Going from `FC(F)(F)c1ccc(OCCCc2c[nH]cn2)cc1` to `Clc1cc(Cl)cc(OCCc2c[nH]cn2)c1`, the ED50 rises from 0.6 mg/kg to > 10 mg/kg.

Going from `Fc1c(F)c(F)c(OCCc2c[nH]cn2)c(F)c1F` to `CCC(=O)c1ccc(OCCc2cnc[nH]2)cc1`, the ED50 falls from 10 mg/kg to 0.95 mg/kg (11-fold).

Going from `O=C(c1ccc(OCCc2cnc[nH]2)cc1)N1CCCCC1` to `S=C(NC1CCCCC1)N1CCC(c2cnc[nH]2)CC1` [THIOPERAMIDE], the ED50 falls from > 10 mg/kg to 1 mg/kg.
